Source: PubChem BioAssay
Shown are actives, neighbours in structure and some others; about 12% of the full set was active somewhere.
MT stabilizer = microtubule stabilizers in HeLa cells, primary screen, imaging, high-content imaging. AID 2205, 2009. HeLa tubulin immunostaining HCS, 24 h; share of cells brighter than vehicle mean+2SD. % tubulin-high responders, % at 10 µM. hit rate 0.83% among 200,000;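 active = plate Z-score above 3 for both tubulin-high and condensed-nucleus cell shares, with cell loss under 80%, at 10 µM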;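 note: anti alpha tubulin signal scored within the nucleus-defined area of each cell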
b-catenin transl = modulators of beta-catenin nuclear translocation, primary screen, imaging, HeLa cells, immunofluorescence, high-content; hit rate 0.3% among 190,000; nuclear translocation activity, % at 5 µM;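 active = nuclear translocation activity above 50% at 5 µM, with a well cell count of 50 or more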;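 note: per-cell ratio of nuclear to cytoplasmic median beta-catenin stain intensity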
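Technique: fluorescence imaging of beta-catenin antibody stain plus DAPI / Material: human HeLa cell line / Incubation: compound treatment 24 h, 37°C, 5% CO2 / Read-out basis: % activation of per-cell nuclear versus cytoplasmic median beta-catenin signal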
CHOP inhibitor = inhibitors of CHOP promoter induction, primary screen, cell-based, unfolded protein response, luciferase reporter; CHO-K1 CHOP-promoter luciferase, tunicamycin-induced, 15-18 h; hit rate 3.8% among 220,000; inhibition, % at 10 µM;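 active = compounds that reduced the stress-induced luciferase reporter signal by more than about 70% of percent inhibition, limit read from the data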
L major viab = Leishmania major promastigote growth inhibition, primary screen; Leishmania major promastigotes, resazurin fluorescence viability; hit rate 9% among 200,000; inhibition, % at 10 µM; in the data active = inhibition above about 50%;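 note: promastigotes grown with compound for 44 hours at 28 °C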
Autophagy mod = autophagy modulators in MEF cells, primary screen, imaging, high-content, MEF GFP-LC3; MEF GFP-LC3 puncta imaging; test concentration mostly 10 µM; calls only at 10 µM (by protocol); hit rate 0.98% among 190,000; AID 463193, 2010;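 active = percentage of spot-positive cells more than 3 SD above its plate mean, without a fluorescence outlier flag or 80% toxicity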
Dynein cargo inh = inhibitors of GR-EGFP nuclear translocation, primary screen, dynein cargo transport inhibitor project, imaging, high-content, 3617.4 mouse cells; test concentration mostly 20 µM; stimulated with dexamethasone, 1 µM; hits give low values; z-score, hits read low; hit rate 0.47% among 220,000;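 active = plate z-score of nuclear minus cytoplasmic receptor signal below a set negative limit, without overly bright fluorescence or cell loss, cut at about -3.5 in these data, passing the limit was not always enough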;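 note: z-score of nuclear minus cytoplasmic ring GR-EGFP intensity difference per well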
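Buffer or medium: tet-free, stripped-serum medium; Also added: dexamethasone, 1.0 µM final; Technique: high-content fluorescence imaging after fixation; Times: 48 h induction, 1 h compound, 30 min dex at 37 °C; Read-out: per-cell GR-EGFP intensity, nucleus versus surrounding cytoplasmic ring, well-averaged.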
Numbers stand for hits; . = inactive; / = not tested or not shown; + = active, no number.

SMILES | MT stabilizer | b-catenin transl | CHOP inhibitor | L major viab | Autophagy mod | Dynein cargo inh
CC1CC(C)CN(C(=O)c2ccc(N3CC4CC(C3)c3cccc(=O)n3C4)c([N+](=O)[O-])c2)C1 (stereo not given) | . | . | . | 56.3 | . | .
Cn1cc(CN2CCN(Cc3ccc4c(c3)OCO4)CC2)c(-c2ccccc2F)n1 | . | . | . | 60 | . | .
CC(C)NC(=O)C1CCN(C2CCN(C(=O)c3cc4c(s3)CCCCC4)CC2)CC1 | . | . | . | 89.3 | . | .
O=C(Nc1ccccc1)c1sc(N2CCOCC2)nc1-c1ccccc1 | . | . | . | . | . | .
CCN1CCN(CCOCCOc2ccccc2-c2ccccc2)CC1 | . | . | . | 93 | . | .
O=c1c2cccc3c2c(nn1CN1CCOCC1)-c1ccccc1-3 | . | . | . | . | . | .
O=C(c1ccccc1)c1ccccc1N/C=C/c1nnnn1-c1ccccc1 | . | / | . | 53.8 | . | .
COc1ccc(-n2cc(-c3ccccc3)nc2SC)cc1 | . | . | . | . | . | .
COC(=O)c1cc(-c2ccc(S(=O)(=O)N3CCCCC3)cc2)c(C(F)(F)F)s1 | / | . | . | / | / | .
Cc1nnc(SCC(=O)NNC(=O)c2ccccc2)n1-c1ccccc1 | . | . | . | 66 | . | .
Clc1ncnc2scc(-c3ccccc3)c12 | . | . | . | . | . | .
CCC(C)N(C)Cc1cccc(C2(O)CCN(S(=O)(=O)c3ccc(F)c(C)c3)CC2)c1 (stereo not given) | . | . | . | 99 | . | .
Cc1cccc(Nc2ncnc(N)c2[N+](=O)[O-])n1 | . | . | . | . | . | .
CCN1CCN(c2cc(C)c3cc(NC(=O)c4ccc5c(c4)OCO5)ccc3n2)CC1 | . | . | . | 100 | / | .
Cc1cc(C(=O)NNC(=O)c2nn(C)c(=O)c3ccccc23)c(C)o1 | . | . | . | 65.4 | . | .
O=C(CNC(=O)c1ccc(S(=O)(=O)N2CCCC2)cc1)N/N=C/c1ccc(Cl)cc1Cl | . | . | . | 69 | . | .
O=C(NNc1ccccc1)C(=O)NNS(=O)(=O)c1ccc(CCCl)cc1 | / | . | . | / | / | .
CC(=O)Nc1nc2ccccc2n1Cc1ccccc1Cl | / | . | . | / | / | .
Cc1ccc(N(CC(=O)NC(C)(C)C)C(=O)CS(=O)CC(=O)Nc2ccc3c(c2)OCO3)cc1 (stereo not given) | . | . | . | . | . | .
CCOC(=O)c1ccc(NC(=O)Nc2c(C)nn(C)c2C)cc1 | . | . | . | . | . | .
COc1cc(/C=C/c2nnc3c4ccccc4ncn23)cc(OC)c1OC | . | . | . | . | . | .
O=C(O)c1ccc(Nc2ncnc3scc(-c4ccccc4)c23)cc1 | . | . | . | . | . | .
FC(F)Sc1ccc(-n2cc(-c3ccccc3)[n+]3c2CCC3)cc1 | . | . | . | . | . | .
CC(CCc1ccccc1)NC(=O)Cc1cccs1 (stereo not given) | . | . | . | . | . | .
CNS(=O)(=O)c1ccc(C(C)(C)C)cc1 | . | . | . | . | . | .
SMILES | MT stabilizer | b-catenin transl | CHOP inhibitor | L major viab | Autophagy mod | Dynein cargo inh
CCOc1ccc(C2C(C#N)=C(N)N(c3sc4c(c3C#N)CCCC4)C3=C2C(=O)CCC3)cc1 (stereo not given) | . | . | . | 57 | . | .
COc1cc(-c2cc(C(=O)Nc3ccc(S(=O)(=O)NCc4ccco4)cc3)c3ccccc3n2)cc(OC)c1OC | . | / | 79 | 76 | + | .
O=C(CSc1ncn[nH]1)Nc1nc(-c2ccccc2)cs1 | . | . | . | 92.9 | . | .
O=C(NNC(=O)c1cc(-c2ccc(Cl)c(Cl)c2)nc2ccccc12)Nc1ccccc1 | . | . | 89 | 61 | . | .
CC1(O)N(CCC(=O)Nc2cccc(F)c2)C(=O)OC12CCCCC2 (stereo not given) | . | . | . | . | . | .
COc1cc(N2C(=O)c3ccccc3C2=O)c(Cl)cc1C(=O)OCC(=O)N(C)C | . | . | . | . | . | .
